Assay outcomes deposited in PubChem by several laboratories.
In the library only some 2.7% were active in any assay of this set; here they are far more common.
LYP act: LYP phosphatase activators, primary screen, biochemical, DiFMUP fluorescence, 2 µM; activation, % at 2 µM; recombinant LYP; 0 = plate median, 100 = signal doubled; AID 697, 2007; Tyrosine-protein phosphatase non-receptor type 22 (Homo sapiens), Q9Y2R2; 96,000 tested, 0.11% active;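 active = activation at 2 µM above a set limit, the mean plus 5 SD, cut at about 37% in these data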
PLK1 PBD inh: Plk1 polo box domain binding inhibitors, primary screen, biochemical, fluorescence polarization | Serine/threonine-protein kinase PLK1 (Homo sapiens), P53350 | Plk1 PBD phosphopeptide binding | inhibition, %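 (tested at about 20 µM)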 | 97,000 tested, 0.13% active | AID 693, 2007; in the data active = inhibition above about 34%, passing the limit was not always enough
PTPN22 inh 2: PTPN22 phosphatase inhibitors, primary screen, biochemical, DiFMUP fluorescence, 2 µM | recombinant LYP catalytic domain | inhibition, % at 2 µM | 96,000 tested, 0.21% active | Tyrosine-protein phosphatase non-receptor type 22 (Homo sapiens), Q9Y2R2;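 active = inhibition at 2 µM at or above a set limit, the screen mean plus 3 SD, cut at about 24% in these data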;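 also: 0% = DMSO with enzyme and 100% = enzyme fully blocked by orthovanadate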
PLK1 kinase inh: human PLK1 kinase inhibitors, primary screen, biochemical, TR-FRET; Serine/threonine-protein kinase PLK1 (Homo sapiens), P53350; recombinant PLK1 kinase, TR-FRET peptide phosphorylation; inhibition, % at 10 µM; 97,000 tested, 0.53% active;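 active = inhibition of 50% or more in the single-concentration screen; inactive = inhibition below 50%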;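 also: 0% = DMSO max control and 100% = H-89 dihydrochloride min control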
Rev-RRE block: HIV-1 Rev-RRE binding inhibitors, primary screen, biochemical, FRET, protein-RNA interaction. P05866. Rev peptide-RRE RNA binding. inhibition, % at 8 µM. 97,000 tested, 0.79% active;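 active = inhibition above the screen-wide mean plus 3 SD, cut at about 35% in these data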;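 also: 0% = median DMSO wells and 100% = median Neomycin B control wells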
Target sequence (P05866 whole entry, looked up): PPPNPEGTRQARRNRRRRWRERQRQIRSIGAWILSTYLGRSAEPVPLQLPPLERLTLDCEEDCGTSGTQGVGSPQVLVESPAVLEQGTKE
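System: Cy5-labelled duplex RRE RNA binding fluorescein-labelled HIV Rev peptide; Signal: fluorescein-to-Cy5 FRET, 480 nm excitation; Also added: labelled Rev peptide; Compound: one concentration, 8 µM nominal; Buffer or medium: HEPES pH 7.5 salt buffer with EDTA; Read-out: % inhibition of FRET ratio versus controls; Schedule: 5 min preincubation and 15 min binding, 25 °C.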
PLAP act: PLAP enzyme activators, biochemical, luminescence, HTS; purified PLAP enzyme, luminescent substrate read-out; active compounds read high; Alkaline phosphatase, placental type (Homo sapiens), P05187; 96,000 tested, 1.2% active; AID 696, 2007; activation fold at 20 µM; in the data active = activation fold above about 2
Target sequence (P05187 whole entry, looked up): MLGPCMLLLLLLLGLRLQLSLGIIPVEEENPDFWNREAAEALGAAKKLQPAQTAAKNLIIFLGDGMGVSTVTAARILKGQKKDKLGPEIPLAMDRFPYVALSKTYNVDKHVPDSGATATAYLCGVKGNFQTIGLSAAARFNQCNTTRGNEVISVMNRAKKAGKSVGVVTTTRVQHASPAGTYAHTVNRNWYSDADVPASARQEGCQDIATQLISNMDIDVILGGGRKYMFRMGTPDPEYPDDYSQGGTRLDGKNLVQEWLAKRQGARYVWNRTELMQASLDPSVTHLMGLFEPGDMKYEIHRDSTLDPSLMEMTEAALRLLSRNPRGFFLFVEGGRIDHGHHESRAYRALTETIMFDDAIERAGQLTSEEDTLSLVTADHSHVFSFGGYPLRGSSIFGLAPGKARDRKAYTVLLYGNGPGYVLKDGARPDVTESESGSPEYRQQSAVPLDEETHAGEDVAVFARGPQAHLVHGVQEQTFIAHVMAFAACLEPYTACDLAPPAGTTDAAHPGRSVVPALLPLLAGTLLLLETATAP
* marks the source's active call; other numbers are inactive results; . = no result shown; [ ] = remark or other dose.

SMILES | LYP act | PLK1 PBD inh | PTPN22 inh 2 | PLK1 kinase inh | Rev-RRE block | PLAP act
CCn1c(SCC(=O)Nc2oc(-c3ccccc3)c(-c3ccccc3)c2C#N)nnc1-c1cc(OC)cc(OC)c1 | 1 | -19 | -2 | -4 | 3 | 2.2*
O=c1[nH]ncc2c3ccccc3n(Cc3ccc(F)cc3)c12 | 5 | 1 | -5 | 52* | 8 | 1.1
C=CCn1c(SCc2c(C)noc2C)nc2sc3c(c2c1=O)CCCCC3 | -4 | 14 | 2 | -7 | -3 | 1
CN1CCC2(CC1)C1CN(C)CC=C1C(C#N)=C(N)C2(C#N)C#N (stereo not given) | -9 | -8 | 7 | 9 | 74* | 1.1
CCCOc1ccc(N)cc1N | -4 | 1 | 3 | -2 | 101*[fluorescence artefact?] | 0.8
CC(C)c1ccc(NC(=O)N(CCc2nc3ccccc3[nH]2)C2CCCC2)cc1 | -7 | -16 | 8 | -3 | 11 | 0.8
COc1cc(NC(=O)CN(C)S(=O)(=O)c2ccc(C)cc2)cc(OC)c1 | 3 | 14 | 1 | 4 | 1 | 1.1
COc1ccc2c(c1)OCC1=C2CCC2(C)C(=O)CC=C12 (stereo not given) | 6 | -25 | -7 | -17 | 27 | 1.1
CCOC(=O)c1ccc2c(c1)N(CC)/C(=C\C=C1/SC(=S)N(CC)C1=O)N2CC | 0 | -130 | 0 | -10 | 133*[fluorescence artefact?] | .
CCc1nnc(NC(=O)CN2C(=O)c3ccccc3S2(=O)=O)s1 | -1 | 0 | 2 | -15 | 8 | 1.3
Cc1ccc(NC(=O)c2ccc(-c3nn(C)c(=O)c4ccccc34)cc2)c(C)c1 | 9 | 4 | -8 | -8 | 1 | 1.5
Cc1ccc(/C=C/C2=Cc3c(sc(NC(=O)CSc4n[nH]c(N)n4)c3C#N)C(C)(C)C2)o1 | -6 | -3 | 3 | 2 | 47* | 1.6
Cc1ccc(NC(=S)NNC(=O)c2nn(C)c(C)c2Cl)cc1 | -12 | 15 | 14 | -6 | 2 | 2.3*
CCOc1ccc(N(CC(=O)Nc2ccc(OC)cc2)S(=O)(=O)c2c(C)noc2C)cc1 | 2 | -8 | -4 | -1 | 1 | 1
CSc1nsc(/C=C/Nc2ccc(C)cc2)c1C#N | -8 | -90 | 11 | 0 | 58* | 1.3
CCc1c(C)sc(NC(=O)CC#N)c1C#N | -15 | -12 | 13 | 7 | 37* | 1.2
COc1cccc(OCc2nc3ccccc3c(=O)n2N)c1 | 3 | 19 | -6 | 1 | 1 | 0.8
O=C(c1ccc(Br)o1)N1CCN(C/C=C/c2ccccc2)CC1 | -8 | -11 | 8 | -8 | 5 | 1.1
CCN1CC=C2C(C1)C(c1ccc(Cl)s1)C(C#N)=C(N)C2(C#N)C#N (stereo not given) | 2 | -37 | -5 | 9 | 87*[fluorescence artefact?] | 1.2
O=C(COC(=O)c1ccccn1)Nc1ccc(S(=O)(=O)N2CCOCC2)cc1 | 5 | -6 | -5 | -4 | 2 | 1.2
CN(C)c1ccc(N=Cc2nc(-c3ccccc3)oc2O)cc1 | -16 | -36 | 16 | -8 | 69*[fluorescence artefact?] | 1.1
N#Cc1c(N)n(CCNC(=O)c2ccc(Cl)cc2)c2nc3ccccc3nc12 | -4 | -23 | 7 | 8 | 6 | 0.9
O=C(CCCSc1nc2ccccc2[nH]1)Nc1nnc(-c2ccccc2)o1 | 21 | 7 | -17 | -4 | 3 | 2.1*
CC(=O)c1c(C)nn(C(=O)c2cccs2)c1C | -3 | -18 | 0 | -10 | 5 | 0.9
COc1cccc(CNC(=O)c2nnn(-c3ccc(OC(F)(F)F)cc3)c2N)c1 | 9 | 23 | -10 | -6 | 0 | 0.7
SMILES | LYP act | PLK1 PBD inh | PTPN22 inh 2 | PLK1 kinase inh | Rev-RRE block | PLAP act
CCOC(=O)C1=C(N)Oc2cc(C)n(CCc3ccc(OC)c(OC)c3)c(=O)c2C1c1cccnc1 (stereo not given) | 6 | 19 | -8 | -7 | 8 | 1.8
CC(C)c1ccc(C2C3CSCC=C3C(C#N)=C(N)C2(C#N)C#N)cc1 (stereo not given) | -3 | -42 | 5 | 18 | 22 | 1.5
Cc1ccc(C(=O)CC(C(=O)O)c2cn(CCC#N)c3ccccc23)cc1 (stereo not given) | 4 | 7 | -7 | -15 | -1 | 1.5
O=C1S/C(=C\c2ccc(N3CCOCC3)o2)C(=O)N1Cc1ccc(F)cc1 | -6 | -114 | 9 | -6 | 117*[fluorescence artefact?] | 1
CC(=O)c1cccc(-n2c(CCC(=O)O)ccc2-c2cccs2)c1 | -3 | -16 | 0 | -8 | 4 | 1.5
CC(CC(=O)NCc1cccnc1)c1ccccc1 (stereo not given) | -4 | 8 | 4 | -9 | 8 | .
Cc1cc(Nc2ccc(C(C)C)cc2)n2ncnc2n1 | . | . | . | . | . | 1.7
O=S(=O)(Nc1nc(-c2sccc2Cl)cs1)c1cc(Cl)ccc1Cl | -24 | -1 | 26* | -8 | 4 | 1.3
c1ccc(NCCCNc2ccccc2)cc1 | -15 | 29 | 15 | -16 | 3 | 0.8
O=C(CSc1ncn[nH]1)c1ccccc1 | -12 | 0 | 11 | 3 | 1 | 2.2*
COc1ccc(-c2nnc3sc(C4CCCCC4)nn23)cc1OC | -9 | -16 | 6 | 8 | 9 | 2.1*
Cc1c(Cl)c(C(=O)Nc2nc3ccccc3n2CCN2CCCCC2)nn1C | 11 | -5 | -15 | 2 | 9 | 2.5*
Cc1nc(N)sc1N=Nc1ccc(F)cc1 | 9 | -5 | -11 | 59* | 4 | 1
COc1ccc2cc(CN(CC3CCCO3)S(=O)(=O)c3ccccc3Cl)c(=O)[nH]c2c1 (stereo not given) | -5 | 8 | 5 | -10 | 5 | 2*
COc1ccc(-c2ccc3c(N)c(C(=O)c4cccc(OC)c4)sc3n2)cc1 | -9 | 18 | 7 | -16 | 55* | 0.9
Cn1nc(C(=O)NCc2ccccc2)c2ccccc2c1=O | -5 | -3 | 5 | -9 | 5 | 1
CCOC(=O)C1CCN(Cc2ccc(N(C)C)cc2)CC1 | . | . | . | . | . | 1.1
COCCNC(=O)CSc1nc2cc3c(cc2c(=O)n1Cc1ccco1)OCO3 | -1 | 3 | 2 | -6 | -3 | 1.1
Cc1ccc(-c2csc(N3N=C(c4ccccc4)/C(=C\c4ccc(N(C)C)cc4)C3=O)n2)cc1 | 4 | -17 | -2 | -4 | -1 | 0.8
Cc1cc(C)cc(NC(=O)Nc2ccc3c(c2)N(C)C(=O)CS3)c1 | -4 | -33 | 0 | 2 | 3 | 0.9
CCN(CC)c1ccc(/C=C(/C#N)c2nc3ccccc3[nH]2)c(OC(C)C)c1 | -4 | -198 | 2 | -75 | 136*[fluorescence artefact?] | 0.7
O=C(NCc1cccnc1)c1noc2c1CCCCC2 | . | . | . | . | . | 0.9
O=C(NCc1ccco1)c1cccn2c(=O)c3cc4ccccc4cc3nc12 | -13 | 0 | 15 | 0 | 57* | 1.3
COc1ccc(N2CCN(Cc3cc(=O)oc4cc(C)c(Cl)c(C)c34)CC2)cc1 | 2 | 26 | 2 | -13 | 4 | 1.3
CCOC(=O)N1CCC(N2CCN(S(=O)(=O)c3ccc(NC(C)=O)cc3)CC2)CC1 | 16 | -14 | -18 | -12 | 1 | 1.6
COc1cc(C(=O)Nc2cc(-c3ccccc3)[nH]n2)cc(OC)c1OC | . | . | . | . | . | 2.3*
